Experimental data as given in PubChem BioAssay.
The source made the active and inactive calls.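 Rule for the calls: active = current rise at least 3 SD above the untreated control mean in each of two repeat wells; inactive = the rest.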

target: Potassium voltage-gated channel subfamily KQT member 1 (Homo sapiens) (UniProt P51787); assay: KCNQ1 activators by electrophysiology – IonWorks patch clamp, KCNQ1-CHO cells, orthogonal assay for KCNQ1 potentiator project, confirmation (AID 493184); conditions: automated patch clamp current, at 10 µM
Outline: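 assay system = KCNQ1-expressing CHO cells | medium = external bath solution at pH 7.4 | probe or stimulus = 2,000 ms depolarization, -90 to +40 mV | compound dosing = 10 µM final, single point | measured by = automated voltage clamp, amphotericin B perforated patch | measure = percent current increase versus pre-compound level | replication = duplicates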

Sequence of Potassium voltage-gated channel subfamily KQT member 1 (Homo sapiens) (P51787 whole entry, looked up): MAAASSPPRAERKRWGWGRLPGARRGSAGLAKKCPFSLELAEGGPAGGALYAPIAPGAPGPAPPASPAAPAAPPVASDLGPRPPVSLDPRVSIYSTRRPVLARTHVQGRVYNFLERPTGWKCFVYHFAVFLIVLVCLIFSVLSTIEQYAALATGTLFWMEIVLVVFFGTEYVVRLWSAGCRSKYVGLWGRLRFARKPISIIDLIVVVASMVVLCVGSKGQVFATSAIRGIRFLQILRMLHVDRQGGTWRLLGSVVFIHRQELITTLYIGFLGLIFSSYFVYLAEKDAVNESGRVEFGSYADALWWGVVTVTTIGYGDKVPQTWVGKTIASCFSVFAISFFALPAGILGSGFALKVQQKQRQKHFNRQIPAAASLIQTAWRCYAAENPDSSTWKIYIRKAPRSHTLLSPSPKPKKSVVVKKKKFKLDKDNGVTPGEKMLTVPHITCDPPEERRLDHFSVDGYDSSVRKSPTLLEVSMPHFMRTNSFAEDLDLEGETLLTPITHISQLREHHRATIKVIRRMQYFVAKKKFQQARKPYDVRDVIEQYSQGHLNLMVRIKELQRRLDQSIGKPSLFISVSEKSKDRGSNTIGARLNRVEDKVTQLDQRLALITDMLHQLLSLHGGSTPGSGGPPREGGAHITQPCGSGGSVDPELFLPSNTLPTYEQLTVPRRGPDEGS

outcome, inactive:
Oc1c(Br)cc(Br)cc1C=NCc1ccc(F)cc1
O=c1c(O)c(-c2ccc3c(c2)OCO3)oc2ccccc12
Cc1ccc(-c2csc3nc[nH]c(=S)c23)cc1C
O=C(Nc1cc([N+](=O)[O-])ccc1N1CCCC1)c1cccs1
O=C(NC(=S)Nc1ccc(N2CCOCC2)c(Cl)c1)c1sc2ccccc2c1Cl
CC(=O)c1ccc(N2CCN(C(=O)c3ccc(NC(=O)C4CCCO4)cc3)CC2)cc1 (stereo not given)
CC(=O)Nc1cc(NC(C)=O)cc(C(=O)OC(C)C(=O)Nc2ccc(S(=O)(=O)N3CCCC3)cc2)c1 (stereo not given)
O=C(N/N=C/c1c[nH]c2ccccc12)C1COc2ccccc2O1 (stereo not given)
CCCCn1c(=S)[nH]c2ncccc2c1=O
CN(Cc1nccs1)C(=O)c1ccc(OC2CCN(Cc3ccccn3)CC2)cc1
Cc1ccccc1OC(=O)n1c(=S)oc2cc(Cl)ccc21
CCOc1ccc(N2CC(C(=O)Nc3cc(Cl)ccc3-n3cncn3)CC2=O)cc1 (stereo not given)
COc1ccccc1NC(=O)C(=O)NNC(=O)COc1ccc2ccccc2c1
Cc1cccc(NC(=S)NC(=O)c2cc(-c3ccccc3)nc3ccccc23)c1
CCCCCn1c(=O)c2ccccc2n2c(=S)[nH]nc12
COC(=O)c1sc(-c2ccccc2)cc1NC(=O)C1CC1
Cc1ccc(N=Nc2ccc(O)c3ncccc23)cc1
S=c1[nH]c(-c2ccccc2)cn1/N=C/c1cccc2ccccc12
CCCN(CCC)CCNC(=O)Cn1cnc2sc(C)c(S(=O)(=O)N3CCOCC3)c2c1=O
CCOc1ccc(S(=O)(=O)N2CCCC(C(=O)NCCN3CCOCC3)C2)cc1Cl (stereo not given)
CCOC(=O)c1c(CN2CCN(CCO)CC2)n(C)c2cc(Br)c(OC)cc12
CC(C)n1cc(NC(=O)c2cc(-c3ccccc3)on2)cn1
COc1ccccc1-n1cnc2cc(NCc3ccco3)ccc21
O=c1cc(N2CCc3ccccc32)[nH]c(=O)n1Cc1ccc(F)cc1
Cc1ccc(C2=CSC3=NS(=O)(=O)CCN23)cc1
Oc1oc(-c2cccc3ccccc23)nc1/C=N/c1nccs1
COc1ccc2nc(N=Nc3ccc(O)c4ccccc34)sc2c1
COCCn1c(=S)[nH]c2sc3c(c2c1=O)CCC(C)C3 (stereo not given)
COc1ccc(OC)c(-c2cc(C(=O)N3CCN(c4ccccc4)CC3)no2)c1
COc1ccc(C(=O)CC(=O)C(=O)Nc2ccccc2C(F)(F)F)cc1
CC(=O)c1c(-c2ccccc2)c2cc([N+](=O)[O-])ccc2[nH]c1=O
CC1(C)Cc2c(sc3[nH]c(=S)n(Cc4ccccc4)c(=O)c23)CO1
COC(=O)c1cn(NC(=O)Cc2ccc(Cl)c(Cl)c2)c(=O)c2ccccc12
CCN(C(=O)c1cc2cc3ccc(C)cc3nc2o1)c1ccc(OC)cc1
O=C(N/N=C1/C(=O)c2cccc3cccc1c23)c1ccc(Cl)cc1
Cc1ccc(-n2c(=S)[nH]c3c(oc4ccccc43)c2=O)cc1C
O=C(NC(=S)NCCc1ccccc1)c1cccc(Cl)c1
O=C(NC(=S)Nc1ccccc1Cl)c1ccco1
S=c1[nH]cnc2sc(-c3ccccc3)cc12
Cc1cccc(C(=O)NNC(=O)C(=O)NC(C)(C)C)c1
